{"data": "Measured values pooled from the literature", "target": "Mitogen-activated protein kinase 10 (MAPK10, Homo sapiens, UniProt P53779)", "note": "Lines come from different studies, so protocols differ."}
{"SMILES": "CC1=C(C#N)C(c2ccc3c(c2)c(NC(=O)c2ccccc2C)nn3C)C(C#N)=C(C)N1", "observed": "cell-free assay", "technique": "competition with immobilised ligand", "tested at": "1 µM", "measurement": "remaining binding", "value": "100%"}
{"SMILES": "N#CCCc1ccc2c(c1)-c1[nH]c3ccc([N+](=O)[O-])cc3c1CC(=O)N2", "observed": "cell-free assay", "tested at": "0.5 µM", "measurement": "remaining signal", "value": "93.3%"}
{"SMILES": "CN1CC(Oc2cnc(C#N)cc2-c2ccn3nc(NC(=O)C4CC4)cc3c2)C1", "observed": "enzyme activity", "action": "inhibitor", "tested at": "1 µM", "measurement": "inhibition", "value": "2%"}
{"SMILES": "Cc1ccc(C(=O)NCc2ccsc2)cc1C#Cc1cn(C(C)C)c2ncnc(N)c12", "observed": "enzyme activity", "action": "inhibitor", "tested at": "1 µM", "measurement": "activity vs control", "value": "84%"}
{"SMILES": "CCOc1cc(-c2nncn2C)ccc1Nc1ncc2cc(C)nc(NCC(C)(C)C)c2n1", "observed": "enzyme activity", "action": "inhibitor", "technique": "FRET", "tested at": "1 µM", "measurement": "inhibition", "value": "80%"}
{"SMILES": "CC(C)(O)[C@H]1CC[C@H](Nc2ccc3ncc(-c4cccc(C(F)(F)F)c4)n3n2)CC1", "observed": "enzyme activity", "action": "inhibitor", "tested at": "1 µM", "measurement": "remaining activity", "value": "107%"}
{"SMILES": "CC(C)(C)c1nc2c(s1)c1nc(N)ncc1c1ccc(NS(=O)(=O)c3c(F)cccc3F)c(F)c12", "observed": "enzyme activity", "action": "inhibitor", "technique": "radiometric", "tested at": "1 µM", "measurement": "remaining activity", "value": "70%"}
{"SMILES": "COc1cc(Nc2cnc(C#N)c(O[C@H](C)CN(C)C)n2)ncc1-c1cnn(C)c1", "observed": "enzyme activity", "action": "inhibitor", "technique": "radiometric", "tested at": "1 µM", "measurement": "remaining activity", "value": "113%"}
{"SMILES": "CS(=O)(=O)c1cc(C2(NC(=O)c3cncc4c3cnn4-c3ccc(F)cc3)CC2)ccn1", "observed": "cell-free assay", "technique": "competition with immobilised ligand", "tested at": "1 µM", "measurement": "remaining binding", "value": "100%"}
{"SMILES": "FC(F)(F)Oc1cccc(-c2cnc3ccc(-c4ccncc4)nn23)c1", "observed": "enzyme activity", "action": "inhibitor", "technique": "radiometric", "tested at": "1 µM", "measurement": "activity vs control", "value": "85%"}
{"SMILES": "CCC(=O)N[C@@H]1CC[C@H](C(=O)N(C)c2ccc(-c3nc4ccccc4o3)cc2)C1", "observed": "cell-free assay", "technique": "competition with immobilised ligand", "tested at": "1 µM", "measurement": "remaining binding", "value": "100%"}
{"SMILES": "CCCS(=O)(=O)Nc1ccc(F)c(C(=O)c2c[nH]c3ncc(-c4ccc(Cl)cc4)cc23)c1F", "observed": "enzyme activity", "action": "inhibitor", "tested at": "1 µM", "measurement": "inhibition", "value": "< 10%"}
{"SMILES": "FC(F)c1nc2ccccc2n1-c1nc(N2CCOCC2)nc(N2CCOCC2)n1", "observed": "enzyme activity", "action": "inhibitor", "tested at": "10 µM", "measurement": "remaining activity", "value": "88%"}
{"SMILES": "C[C@H](c1ccnc(Nc2nc3ccc(-c4cc(N(C)C)ncn4)cc3[nH]2)c1)N1CCN(C(=O)CC(F)(F)F)CC1", "observed": "cell-free assay", "technique": "competition with immobilised ligand", "tested at": "0.1 µM", "measurement": "remaining binding", "value": "81%"}
{"SMILES": "COc1cc2ncnc(Nc3ccc(Oc4ccccc4)cc3C)c2cc1OC", "observed": "enzyme activity", "action": "inhibitor", "tested at": "1 µM", "measurement": "inhibition", "value": "5%"}
{"SMILES": "CC/C(=N\\NC(=O)NCc1cccc(O)c1)c1ccc(O)c(C)c1O", "observed": "enzyme activity", "action": "inhibitor", "tested at": "0.1 µM", "measurement": "inhibition", "value": "-5%"}
{"SMILES": "Nc1ncnc2c1ncn2[C@@H]1O[C@H](COP(=O)(O)OP(=O)(O)OP(=O)(O)O)[C@@H](O)[C@H]1O", "observed": "thermal stability", "technique": "DSF", "tested at": "200 µM", "measurement": "ΔTm", "value": "2.73 °C"}
{"SMILES": "CCS(=O)(=O)c1cc2cc(C[C@@](O)(CC(C)(C)c3ccc(F)cc3C(N)=O)C(F)(F)F)[nH]c2cn1", "observed": "cell-free assay", "technique": "competition with immobilised ligand", "tested at": "1 µM", "measurement": "remaining binding", "value": "100%"}
{"SMILES": "O=C1Nc2ccc(Cl)cc2C1=Cc1cc(Cl)c(O)c(Cl)c1", "observed": "cell-free assay", "tested at": "0.5 µM", "measurement": "remaining signal", "value": "98.8%"}
{"SMILES": "CNC(=O)c1cc(Oc2ccc(NC(=O)Nc3ccc(Cl)c(C(F)(F)F)c3)cc2)ccn1", "observed": "enzyme activity", "action": "inhibitor", "tested at": "10 µM", "measurement": "inhibition", "value": "66%"}
{"SMILES": "CN(C)CC#Cc1ccc(OCCCc2sc(N3CCc4cccc(C(=O)Nc5nc6ccccc6s5)c4C3)nc2C(=O)O)c(F)c1", "observed": "cell-free assay", "technique": "competition with immobilised ligand", "tested at": "1 µM", "measurement": "remaining binding", "value": "71%"}
{"SMILES": "Cc1sc(C(=O)NC2COC2)cc1-n1cc(NC(=O)Nc2c(F)cccc2Cl)cn1", "observed": "enzyme activity", "action": "inhibitor", "tested at": "10 µM", "measurement": "remaining activity", "value": "10.5%"}
{"SMILES": "Cc1c(NC(=O)c2cc(C(N)=O)nc3cc(F)ccc23)c(C(F)(F)F)nn1Cc1ccc(C(C)(C)C)cc1", "observed": "cell-free assay", "technique": "competition with immobilised ligand", "tested at": "1 µM", "measurement": "remaining binding", "value": "100%"}
{"SMILES": "COc1cc(-c2cc(-c3ccc(N4CCNCC4)cc3)cnc2C)cc(OC)c1OC", "observed": "enzyme activity", "action": "inhibitor", "tested at": "0.1 µM", "measurement": "inhibition", "value": "1%"}
